Assays:
[1] = biological target: Phosphorylase kinase (Homo sapiens) (UniProt P15735+P46020+P46019+Q93100+Q16816); test: Inhibition of recombinant PHK (unknown origin) assessed as residual activity using [gamma-33P]ATP as substrate at 1 uM; format: protein-complex assay
In short: (§1)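 Selectivity panel run under previously published conditions. Screened at 1 μM in duplicate. Reactions started with [γ-33P]ATP (800 cpm/pmol) at 5, 20 or 50 μM, chosen to be at or below each enzyme's ATP Km. Stopped with phosphoric acid, spotted onto P81 filters. Result expressed as residual kinase activity.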

[2] = biological target: Mitogen-activated protein kinase 14 (Homo sapiens) (UniProt Q16539); test: Inhibition of recombinant p38 MAPKalpha (unknown origin) assessed as residual activity using [gamma-33P]ATP as substrate at 1 uM
In short: (§2)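 Kinase panel screen with each compound at 1 µM, in duplicate. Reactions were started with [γ-33P]ATP (800 cpm/pmol) at 5, 20 or 50 µM, chosen per enzyme to be at or below its ATP Km. Reactions were stopped with phosphoric acid and spotted onto P81 filters. Results are given as residual kinase activity.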

[3] = biological target: Dual specificity mitogen-activated protein kinase kinase 2 (Homo sapiens) (UniProt P36507); test: Inhibition of recombinant MKK2 (unknown origin) assessed as residual activity using [gamma-33P]ATP as substrate at 1 uM; in short: as §1
[4] = biological target: Interleukin-1 receptor-associated kinase 1 (Homo sapiens) (UniProt P51617); test: Inhibition of recombinant IRAK1 (unknown origin) assessed as residual activity using [gamma-33P]ATP as substrate at 1 uM
In short: (§3)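 Recombinant kinase panel screened at 1 µM in duplicate. Reactions started with [γ-33P]ATP (800 cpm/pmol) at 5, 20 or 50 µM, chosen to sit at or below each enzyme's ATP Km. Stopped with phosphoric acid and spotted onto P81 filters. Result given as residual kinase activity.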

[5] = biological target: Misshapen-like kinase 1 (Homo sapiens) (UniProt Q8N4C8); test: Inhibition of recombinant MINK1 (unknown origin) assessed as residual activity using [gamma-33P]ATP as substrate at 1 uM; in short: as §1
[6] = biological target: Serine/threonine-protein kinase 33 (Homo sapiens) (UniProt Q9BYT3); test: Inhibition of recombinant STK33 (unknown origin) assessed as residual activity using [gamma-33P]ATP as substrate at 1 uM; in short: as §2
[7] = biological target: Myosin light chain kinase, smooth muscle (Homo sapiens) (UniProt Q15746); test: Inhibition of recombinant SMMLCK (unknown origin) assessed as residual activity using [gamma-33P]ATP as substrate at 1 uM; in short: as §2
[8] = biological target: Receptor-interacting serine/threonine-protein kinase 2 (Homo sapiens) (UniProt O43353); test: Inhibition of recombinant RIPK2 (unknown origin) assessed as residual activity using [gamma-33P]ATP as substrate at 1 uM; in short: as §1
[9] = biological target: Protein kinase C gamma type (Homo sapiens) (UniProt P05129); test: Inhibition of recombinant PKCgamma (unknown origin) assessed as residual activity using [gamma-33P]ATP as substrate at 1 uM; in short: as §1
[10] = biological target: Protein kinase C zeta type (Homo sapiens) (UniProt Q05513); test: Inhibition of recombinant PKCzeta (unknown origin) assessed as residual activity using [gamma-33P]ATP as substrate at 1 uM; in short: as §1
[11] = biological target: Protein kinase C alpha type (Homo sapiens) (UniProt P17252); test: Inhibition of recombinant PKCalpha (unknown origin) assessed as residual activity using [gamma-33P]ATP as substrate at 1 uM; in short: as §1
[12] = biological target: Serine/threonine-protein kinase pim-2 (Homo sapiens) (UniProt Q9P1W9); test: Inhibition of recombinant PIM2 (unknown origin) assessed as residual activity using [gamma-33P]ATP as substrate at 1 uM; in short: as §1
[13] = biological target: Dual specificity tyrosine-phosphorylation-regulated kinase 3 (Homo sapiens) (UniProt O43781); test: Inhibition of recombinant DYRK3 (unknown origin) assessed as residual activity using [gamma-33P]ATP as substrate at 1 uM; in short: as §3
[14] = biological target: Casein kinase II (Homo sapiens) (UniProt P67870+P68400+P19784); test: Inhibition of recombinant CK2 (unknown origin) assessed as residual activity using [gamma-33P]ATP as substrate at 1 uM; format: protein-complex assay; in short: as §3
[15] = species: Homo sapiens; test: Inhibition of recombinant CK1 (unknown origin) assessed as residual activity using [gamma-33P]ATP as substrate at 1 uM; in short: as §3
[16] = biological target: Serine/threonine-protein kinase BRSK1 (Homo sapiens) (UniProt Q8TDC3); test: Inhibition of recombinant BRSK1 (unknown origin) assessed as residual activity using [gamma-33P]ATP as substrate at 1 uM; in short: as §3
[17] = biological target: Aurora kinase B (Homo sapiens) (UniProt Q96GD4); test: Inhibition of recombinant AURB (unknown origin) assessed as residual activity using [gamma-33P]ATP as substrate at 1 uM; in short: as §3
[18] = biological target: Aurora kinase A (Homo sapiens) (UniProt O14965); test: Inhibition of recombinant AURA (unknown origin) assessed as residual activity using [gamma-33P]ATP as substrate at 1 uM; in short: as §3
[19] = system: MCF7; test: Cytotoxicity against human MCF7 cells assessed as inhibition of cell viability after 72 hrs by calcien AM dye based fluorescence analysis; format: functional; details: MCF7, 72 h
In short: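 MCF7 cells grown in DMEM with 10% FBS, 2 mM glutamine, penicillin and streptomycin at 37 °C and 5% CO2. About 10,000 cells per well, left 4 h, then a concentration range added in triplicate, DMSO ≤0.5% final. After 72 h, 1 µg/ml calcein AM (final) for 1 h; fluorescence read at 485/538 nm. Viability given as % of control; IC50 read graphically from dose-response curves; mean of ≥3 independent experiments.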

[20] = biological target: 3-phosphoinositide-dependent protein kinase 1 (Homo sapiens) (UniProt O15530); test: Inhibition of recombinant PDK1 (unknown origin) assessed as residual activity using [gamma-33P]ATP as substrate at 1 uM
[21] = system: MCF7; test: Ratio of roscovitine IC50 to compound IC50 for human MCF7 cells after 72 hrs by calcien AM dye based fluorescence analysis; format: functional
[22] = biological target: Cyclin-dependent kinase 2/cyclin E1 (Homo sapiens) (UniProt P24864+P24941); test: Ratio of roscovitine IC50 to compound IC50 for recombinant CDK2/cyclin E (unknown origin); format: protein-complex assay
[23] = biological target: Cyclin-dependent kinase 1/cyclin B1 (Homo sapiens) (UniProt P06493+P14635); test: Ratio of roscovitine IC50 to compound IC50 for recombinant CDK1/cyclin B (unknown origin); format: protein-complex assay

Dual specificity tyrosine-phosphorylation-regulated kinase 3 (Homo sapiens), sequence (O43781 whole entry): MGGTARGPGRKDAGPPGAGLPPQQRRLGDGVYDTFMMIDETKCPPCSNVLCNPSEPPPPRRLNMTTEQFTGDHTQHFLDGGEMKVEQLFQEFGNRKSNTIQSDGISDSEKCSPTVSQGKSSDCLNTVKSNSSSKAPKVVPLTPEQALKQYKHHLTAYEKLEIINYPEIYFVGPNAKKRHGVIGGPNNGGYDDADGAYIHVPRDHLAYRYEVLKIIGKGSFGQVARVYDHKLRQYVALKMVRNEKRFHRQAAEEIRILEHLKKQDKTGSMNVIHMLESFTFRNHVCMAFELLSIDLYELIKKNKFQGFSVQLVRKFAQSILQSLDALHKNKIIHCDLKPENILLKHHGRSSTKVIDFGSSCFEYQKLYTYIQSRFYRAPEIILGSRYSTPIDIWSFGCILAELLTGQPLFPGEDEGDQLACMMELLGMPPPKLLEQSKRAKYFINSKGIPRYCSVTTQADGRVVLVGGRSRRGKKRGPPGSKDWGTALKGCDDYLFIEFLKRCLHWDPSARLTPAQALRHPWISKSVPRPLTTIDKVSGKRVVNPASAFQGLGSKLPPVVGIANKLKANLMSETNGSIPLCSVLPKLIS
Serine/threonine-protein kinase pim-2 (Homo sapiens), sequence (Q9P1W9 whole entry, looked up): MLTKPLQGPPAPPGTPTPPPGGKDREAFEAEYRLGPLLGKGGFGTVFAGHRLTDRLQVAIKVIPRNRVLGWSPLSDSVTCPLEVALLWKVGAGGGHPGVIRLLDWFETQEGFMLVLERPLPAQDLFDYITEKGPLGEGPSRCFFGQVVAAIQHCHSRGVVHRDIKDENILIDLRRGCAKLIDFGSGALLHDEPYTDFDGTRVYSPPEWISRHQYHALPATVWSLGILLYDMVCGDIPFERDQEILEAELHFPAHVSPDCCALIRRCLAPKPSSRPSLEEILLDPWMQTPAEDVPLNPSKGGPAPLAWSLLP
Protein kinase C zeta type (Homo sapiens), sequence (Q05513 whole entry): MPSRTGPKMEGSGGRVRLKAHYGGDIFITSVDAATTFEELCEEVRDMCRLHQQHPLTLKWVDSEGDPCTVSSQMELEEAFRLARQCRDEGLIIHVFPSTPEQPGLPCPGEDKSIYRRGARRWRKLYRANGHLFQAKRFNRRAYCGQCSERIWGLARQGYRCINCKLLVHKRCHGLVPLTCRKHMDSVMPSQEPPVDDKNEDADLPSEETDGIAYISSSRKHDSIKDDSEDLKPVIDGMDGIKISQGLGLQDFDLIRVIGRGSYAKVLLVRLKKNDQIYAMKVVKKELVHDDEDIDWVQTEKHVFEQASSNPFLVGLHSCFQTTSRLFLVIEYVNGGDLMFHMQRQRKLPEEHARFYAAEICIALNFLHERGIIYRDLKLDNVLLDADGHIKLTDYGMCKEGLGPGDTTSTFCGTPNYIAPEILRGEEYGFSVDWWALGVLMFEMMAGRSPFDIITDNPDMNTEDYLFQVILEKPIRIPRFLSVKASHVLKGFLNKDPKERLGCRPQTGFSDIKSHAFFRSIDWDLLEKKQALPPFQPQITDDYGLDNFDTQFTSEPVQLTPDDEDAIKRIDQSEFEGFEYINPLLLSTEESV
Myosin light chain kinase, smooth muscle (Homo sapiens), sequence (Q15746 whole entry): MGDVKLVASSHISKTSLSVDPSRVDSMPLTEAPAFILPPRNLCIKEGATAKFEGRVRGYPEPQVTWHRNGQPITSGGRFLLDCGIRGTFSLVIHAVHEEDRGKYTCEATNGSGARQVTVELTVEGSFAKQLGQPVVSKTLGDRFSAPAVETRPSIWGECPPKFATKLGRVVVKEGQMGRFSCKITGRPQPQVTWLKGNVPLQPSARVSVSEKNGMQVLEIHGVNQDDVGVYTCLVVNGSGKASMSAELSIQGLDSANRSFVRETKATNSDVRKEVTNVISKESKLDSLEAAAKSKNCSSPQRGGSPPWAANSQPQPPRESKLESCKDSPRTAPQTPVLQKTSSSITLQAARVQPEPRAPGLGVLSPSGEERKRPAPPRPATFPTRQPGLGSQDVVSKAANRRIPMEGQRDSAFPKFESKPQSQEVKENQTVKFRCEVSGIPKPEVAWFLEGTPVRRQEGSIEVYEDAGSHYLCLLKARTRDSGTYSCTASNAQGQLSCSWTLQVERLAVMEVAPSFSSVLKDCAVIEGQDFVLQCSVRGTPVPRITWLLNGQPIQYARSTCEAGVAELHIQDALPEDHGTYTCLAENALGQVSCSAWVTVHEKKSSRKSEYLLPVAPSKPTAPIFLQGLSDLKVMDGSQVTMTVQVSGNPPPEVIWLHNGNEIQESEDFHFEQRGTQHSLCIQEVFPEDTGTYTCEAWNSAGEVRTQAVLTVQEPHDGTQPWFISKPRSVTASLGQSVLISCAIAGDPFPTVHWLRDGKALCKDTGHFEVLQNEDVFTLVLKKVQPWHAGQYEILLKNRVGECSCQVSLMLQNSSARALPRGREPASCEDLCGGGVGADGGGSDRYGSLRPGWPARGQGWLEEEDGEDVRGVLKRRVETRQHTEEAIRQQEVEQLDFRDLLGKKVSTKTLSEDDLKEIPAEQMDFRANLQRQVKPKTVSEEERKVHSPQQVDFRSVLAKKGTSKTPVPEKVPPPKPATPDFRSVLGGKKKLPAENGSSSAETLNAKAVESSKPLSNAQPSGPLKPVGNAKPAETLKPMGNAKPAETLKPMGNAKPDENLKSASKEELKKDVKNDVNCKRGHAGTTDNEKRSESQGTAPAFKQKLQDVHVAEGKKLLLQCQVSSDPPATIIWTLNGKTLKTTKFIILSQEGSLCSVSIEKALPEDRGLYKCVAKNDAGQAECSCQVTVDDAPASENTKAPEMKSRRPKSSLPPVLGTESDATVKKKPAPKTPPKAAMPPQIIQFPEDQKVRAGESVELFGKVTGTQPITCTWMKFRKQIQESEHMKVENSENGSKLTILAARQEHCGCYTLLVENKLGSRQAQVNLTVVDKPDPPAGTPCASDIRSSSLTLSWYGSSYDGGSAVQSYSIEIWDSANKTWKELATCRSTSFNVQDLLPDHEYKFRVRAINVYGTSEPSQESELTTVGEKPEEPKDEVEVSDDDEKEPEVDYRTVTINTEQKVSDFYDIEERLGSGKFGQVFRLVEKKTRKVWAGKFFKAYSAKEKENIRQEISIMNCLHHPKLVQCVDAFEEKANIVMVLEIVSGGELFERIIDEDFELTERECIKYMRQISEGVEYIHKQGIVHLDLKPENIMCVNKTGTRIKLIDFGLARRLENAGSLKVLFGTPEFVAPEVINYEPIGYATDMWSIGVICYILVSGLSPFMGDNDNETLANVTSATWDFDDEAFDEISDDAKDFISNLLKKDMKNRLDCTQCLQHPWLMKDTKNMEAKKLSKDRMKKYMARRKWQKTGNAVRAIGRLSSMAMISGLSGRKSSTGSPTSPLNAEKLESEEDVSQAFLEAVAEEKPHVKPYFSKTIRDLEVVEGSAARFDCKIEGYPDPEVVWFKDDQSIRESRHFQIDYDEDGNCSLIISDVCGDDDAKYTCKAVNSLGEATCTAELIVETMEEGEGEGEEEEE
Mitogen-activated protein kinase 14 (Homo sapiens), sequence (Q16539 whole entry): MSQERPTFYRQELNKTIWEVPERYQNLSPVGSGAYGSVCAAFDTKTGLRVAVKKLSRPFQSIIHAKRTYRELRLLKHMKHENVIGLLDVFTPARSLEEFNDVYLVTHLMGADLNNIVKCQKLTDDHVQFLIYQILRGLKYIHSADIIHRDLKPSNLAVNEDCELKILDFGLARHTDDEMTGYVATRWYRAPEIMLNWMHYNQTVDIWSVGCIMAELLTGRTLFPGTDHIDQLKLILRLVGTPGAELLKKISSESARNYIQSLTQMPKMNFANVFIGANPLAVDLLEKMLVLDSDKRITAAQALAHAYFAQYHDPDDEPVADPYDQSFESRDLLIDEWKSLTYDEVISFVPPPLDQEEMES
Serine/threonine-protein kinase 33 (Homo sapiens), sequence (Q9BYT3 whole entry, looked up): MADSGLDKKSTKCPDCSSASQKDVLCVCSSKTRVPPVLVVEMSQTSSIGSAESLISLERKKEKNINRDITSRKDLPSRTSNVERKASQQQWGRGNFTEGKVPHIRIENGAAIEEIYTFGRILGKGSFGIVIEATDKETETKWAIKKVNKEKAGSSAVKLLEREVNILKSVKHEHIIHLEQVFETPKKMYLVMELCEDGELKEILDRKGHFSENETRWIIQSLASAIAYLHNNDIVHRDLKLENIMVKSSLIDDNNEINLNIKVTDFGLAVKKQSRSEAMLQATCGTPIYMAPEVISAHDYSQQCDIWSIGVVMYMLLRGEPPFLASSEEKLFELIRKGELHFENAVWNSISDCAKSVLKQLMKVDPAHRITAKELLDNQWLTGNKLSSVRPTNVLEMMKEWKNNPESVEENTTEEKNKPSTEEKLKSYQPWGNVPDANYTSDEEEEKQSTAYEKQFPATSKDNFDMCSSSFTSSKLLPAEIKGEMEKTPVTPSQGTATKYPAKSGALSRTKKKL

| Activity [1] [%] | Activity [2] [%] | Activity [3] [%] | Activity [4] [%] | Activity [5] [%] | Activity [6] [%] | Activity [7] [%] | Activity [8] [%] | Activity [9] [%] | Activity [10] [%] | Activity [11] [%] | Activity [12] [%] | Activity [13] [%] | Activity [14] [%] | Activity [15] [%] | Activity [16] [%] | Activity [17] [%] | Activity [18] [%] | Activity [20] [%] | Structure (SMILES) | IC50 [19] [µM] | other results |
| --- | --- | --- | --- | --- | --- | --- | --- | --- | --- | --- | --- | --- | --- | --- | --- | --- | --- | --- | --- | --- | --- |
| 14 | 87 | 53 | 26 | 64 | 11 | 49 | 72 | 73 | 68 | 71 | 88 | 18 | 43 | 15 | 44 | 47 | 39 | 68 | CC[C@H](CO)Nc1nc(NC(=N)N)c2ncn(C(C)C)c2n1 | 4.5 | – |
| 12 | 82 | 39 | 17 | 75 | 9 | 32 | 76 | 61 | 61 | 68 | 91 | 11 | 33 | 21 | 45 | 70 | 30 | 62 | CC[C@@H](CO)Nc1nc(NC(=N)N)c2ncn(C(C)C)c2n1 | 1.6 | Ratio IC50 [21]: >10; Ratio IC50 [22]: 4.6; Ratio IC50 [23]: 2.7 |

Reference: ChEMBL document CHEMBL2331324, “Synthesis and biological evaluation of guanidino analogues of roscovitine” (Eur J Med Chem, 2013)
